Experimental data published in ChEMBL document CHEMBL1124128, “Angiotensin-converting enzyme inhibitors. Mercaptan, carboxyalkyl dipeptide, and phosphinic acid inhibitors incorporating 4-substituted prolines” (J Med Chem, 1988).
Where “and” joins values, the source holds several entries; their conditions need not be identical. Equal values may be shown once.

What was measured:
[1] = target: T1, Angiotensin-converting enzyme (Rattus norvegicus, UniProt P47820); assay: In vitro inhibitory activity against angiotensin I converting enzyme of rats.; settings: read-out: I50
T1 sequence (P47820 whole entry): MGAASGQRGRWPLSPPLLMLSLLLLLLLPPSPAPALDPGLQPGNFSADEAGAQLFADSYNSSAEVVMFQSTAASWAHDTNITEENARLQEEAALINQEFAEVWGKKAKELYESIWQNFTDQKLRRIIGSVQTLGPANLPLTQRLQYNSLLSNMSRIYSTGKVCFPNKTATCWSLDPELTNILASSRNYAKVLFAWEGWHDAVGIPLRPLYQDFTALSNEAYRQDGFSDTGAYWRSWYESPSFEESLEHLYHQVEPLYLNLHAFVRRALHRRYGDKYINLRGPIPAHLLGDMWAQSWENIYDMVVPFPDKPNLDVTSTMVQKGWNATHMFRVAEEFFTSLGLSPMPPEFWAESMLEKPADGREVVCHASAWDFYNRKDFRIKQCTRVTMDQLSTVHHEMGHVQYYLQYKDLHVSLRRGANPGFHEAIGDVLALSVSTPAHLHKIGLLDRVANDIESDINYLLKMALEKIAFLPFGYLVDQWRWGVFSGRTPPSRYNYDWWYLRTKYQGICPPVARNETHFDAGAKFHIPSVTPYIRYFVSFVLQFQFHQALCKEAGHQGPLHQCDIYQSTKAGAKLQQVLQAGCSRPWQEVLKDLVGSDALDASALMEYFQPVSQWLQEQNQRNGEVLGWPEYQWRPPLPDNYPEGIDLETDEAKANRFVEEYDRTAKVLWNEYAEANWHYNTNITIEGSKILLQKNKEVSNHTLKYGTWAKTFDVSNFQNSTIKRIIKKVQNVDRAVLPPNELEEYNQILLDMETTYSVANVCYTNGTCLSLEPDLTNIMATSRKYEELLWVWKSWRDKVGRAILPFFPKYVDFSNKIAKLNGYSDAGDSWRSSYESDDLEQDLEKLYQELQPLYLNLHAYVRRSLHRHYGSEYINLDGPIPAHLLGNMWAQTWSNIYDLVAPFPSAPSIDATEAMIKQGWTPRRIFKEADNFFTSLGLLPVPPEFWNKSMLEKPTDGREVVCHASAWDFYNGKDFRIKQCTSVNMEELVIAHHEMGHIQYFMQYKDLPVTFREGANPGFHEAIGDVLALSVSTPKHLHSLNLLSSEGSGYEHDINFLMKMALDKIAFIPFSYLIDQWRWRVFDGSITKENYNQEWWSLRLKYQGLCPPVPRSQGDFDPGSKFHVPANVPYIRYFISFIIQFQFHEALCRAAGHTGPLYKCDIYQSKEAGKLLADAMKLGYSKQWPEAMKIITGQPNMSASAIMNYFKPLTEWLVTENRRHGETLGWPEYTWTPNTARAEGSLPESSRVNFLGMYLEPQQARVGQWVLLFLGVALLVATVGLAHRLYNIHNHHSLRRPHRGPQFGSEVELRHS

[2] = target: T2, Angiotensin-converting enzyme (Rattus norvegicus) (UniProt P47820); assay: In vitro inhibition of rat Angiotensin I converting enzyme
T2 sequence (whole entry): T1 sequence (P47820 whole entry)

[3] = test system: Rattus norvegicus; assay: % Inhibition of angiotensin-I induced pressor response in normotensive rats after intravenous dosing of 0.15 umol/kg; type: functional
In short: (§1)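 Conscious, unrestrained male Sprague–Dawley rats (225–275 g) with indwelling aortic and vena caval catheters, allowed at least 2 weeks of recovery. Aortic pressure recorded directly. Baseline pressor responses to AI (310 ng/kg iv) and AII (100 ng/kg iv) were taken first. Compound was given iv in 0.1 mL water or 5% NaHCO3, and responses were followed for up to 70 min. Maximum % inhibition is the mean of four animals per dose.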

[4] = test system: Rattus norvegicus; assay: % Inhibition of angiotensin-I induced pressor response in normotensive rats after intravenous dosing of 0.5 umol/kg; type: functional; in short: as §1
[5] = test system: Rattus norvegicus; assay: % Inhibition of angiotensin-I induced pressor response in normotensive rats after intravenous dosing of 0.05 umol/kg; type: functional
In short: (§2)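 Male Sprague–Dawley rats (225–275 g) fitted with indwelling abdominal aorta and vena cava catheters, recovered at least 2 weeks, then tested conscious and unrestrained. Aortic pressure was recorded directly. Pressor responses to AI (310 ng/kg iv) and AII (100 ng/kg iv) were taken before dosing. Compound was given iv in water or 5% NaHCO3, and responses were followed up to 70 min. Maximum % inhibition is the mean of four animals per dose.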

[6] = test system: Rattus norvegicus; assay: % Inhibition of angiotensin-I induced pressor response in normotensive rats after peroral dosing of 5 umol/kg; type: functional; settings: po
In short: (§3)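 Conscious, unrestrained catheterized male Sprague–Dawley rats (225–275 g) had direct aortic pressure recording. Baseline pressor responses were taken to AI (310 ng/kg iv) and AII (100 ng/kg iv). Compound was given orally in water, 5% NaHCO3 or 1% agar suspension. AI and AII responses were then tracked up to 280 min. Maximum % inhibition is the mean response of four animals per dose.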

[7] = test system: Rattus norvegicus; assay: % Inhibition of angiotensin-I induced pressor response in normotensive rats after peroral dosing of 15 umol/kg; type: functional; settings: po; in short: as §3
[8] = test system: Rattus norvegicus; assay: % Inhibition of angiotensin-I induced pressor response in normotensive rats after intravenous dosing of 0.015 umol/kg; type: functional; in short: as §2
[9] = test system: Rattus norvegicus; assay: % Inhibition of angiotensin-I induced pressor response in normotensive rats after peroral dosing of 1.5 umol/kg; type: functional; settings: po; in short: as §3
[10] = test system: Rattus norvegicus; assay: % Inhibition of angiotensin-I induced pressor response in normotensive rats after peroral dosing of 0.5 umol/kg; type: functional; settings: po; in short: as §3
[11] = test system: Rattus norvegicus; assay: % Inhibition of angiotensin-I induced pressor response in normotensive rats after peroral dosing of 50 umol/kg; type: functional; settings: po; in short: as §3
[12] = test system: Rattus norvegicus; assay: % Inhibition of angiotensin-I induced pressor response in normotensive rats after intravenous dosing of 1.5 umol/kg; type: functional; in short: as §1

COC1(OC)C[C@@H](C(=O)O)N(C(=O)[C@H](C)CS)C1
IC50 [1]: 7.2 nM

O=C(O)[C@@H]1C[C@@H](c2ccccc2)CN1C(=O)CP(=O)(O)CCCCc1ccccc1
T50 [2]: 120 nM
inhibition in vivo at 0.15 µmol/kg [3]: 37%
inhibition in vivo at 0.5 µmol/kg [4]: 76%
inhibition in vivo at 0.05 µmol/kg [5]: 17%

C[C@H](N[C@@H](CCc1ccccc1)C(=O)O)C(=O)N1CCC[C@H]1C(=O)O [ENALAPRILAT ANHYDROUS]
inhibition in vivo at 5 µmol/kg [6]: 46%
inhibition in vivo at 15 µmol/kg [7]: 85%
inhibition in vivo at 0.15 µmol/kg [3]: 90%
inhibition in vivo at 0.015 µmol/kg [8]: 11%
inhibition in vivo at 0.05 µmol/kg [5]: 67%

CS[C@H]1C[C@@H](C(=O)O)N(C(=O)[C@H](C)CS)C1
IC50 [1]: 3 nM

C[C@H](CS)C(=O)N1C[C@H](O)C[C@H]1C(=O)O
IC50 [1]: 26 nM

C[C@H](CS)C(=O)N1C[C@@H](O)C[C@H]1C(=O)O
IC50 [1]: 8.6 nM

O=C(O)[C@@H]1C[C@H](c2ccccc2)CN1C(=O)CP(=O)(O)CCCCc1ccccc1
T50 [2]: 7 nM
inhibition in vivo at 0.15 µmol/kg [3]: 69%
inhibition in vivo at 0.5 µmol/kg [4]: 97%
inhibition in vivo at 0.05 µmol/kg [5]: 16%

CS[C@@H]1C[C@@H](C(=O)O)N(C(=O)CP(=O)(O)CCCCc2ccccc2)C1
T50 [2]: 29 nM
inhibition in vivo at 0.15 µmol/kg [3]: 27%
inhibition in vivo at 0.015 µmol/kg [8]: 7%
inhibition in vivo at 0.5 µmol/kg [4]: 79%
inhibition in vivo at 0.05 µmol/kg [5]: 44%

CO[C@@H]1C[C@@H](C(=O)O)N(C(=O)[C@H](C)CS)C1
IC50 [1]: 12 nM

CCOC(=O)[C@H](CCc1ccccc1)N[C@@H](C)C(=O)N1CCC[C@H]1C(=O)O
inhibition in vivo at 5 µmol/kg [6]: 83%
inhibition in vivo at 1.5 µmol/kg [9]: 84%
inhibition in vivo at 0.5 µmol/kg [10]: 50%

C[C@H](CS)C(=O)N1C[C@@H](Sc2ccc(Cl)cc2)C[C@H]1C(=O)O
IC50 [1]: 11 nM

CO[C@H]1C[C@@H](C(=O)O)N(C(=O)CP(=O)(O)CCCCc2ccccc2)C1
T50 [2]: 60 nM
inhibition in vivo at 0.15 µmol/kg [3]: 55%
inhibition in vivo at 0.5 µmol/kg [4]: 90%
inhibition in vivo at 0.05 µmol/kg [5]: 16%

CS[C@@H]1C[C@@H](C(=O)O)N(C(=O)[C@H](C)N[C@@H](CCc2ccccc2)C(=O)O)C1
inhibition in vivo at 0.15 µmol/kg [3]: 77%
inhibition in vivo at 0.015 µmol/kg [8]: 29%
IC50 [1]: 5 nM
inhibition in vivo at 0.05 µmol/kg [5]: 69%

C[C@H](N[C@@H](CCc1ccccc1)C(=O)O)C(=O)N1C[C@@H](Sc2ccccc2)C[C@H]1C(=O)O
inhibition in vivo at 5 µmol/kg [6]: 67%
inhibition in vivo at 1.5 µmol/kg [9]: 31%
inhibition in vivo at 15 µmol/kg [7]: 78%
inhibition in vivo at 0.15 µmol/kg [3]: 85%
inhibition in vivo at 0.015 µmol/kg [8]: 20%
IC50 [1]: 2 nM
inhibition in vivo at 0.5 µmol/kg [10]: 23%
inhibition in vivo at 0.05 µmol/kg [5]: 43%

CO[C@H]1C[C@@H](C(=O)O)N(C(=O)[C@H](C)CS)C1
IC50 [1]: 2.8 nM

C[C@H](N[C@@H](CCc1ccccc1)C(=O)O)C(=O)N1C[C@@H](C2CCCCC2)C[C@H]1C(=O)O
inhibition in vivo at 0.15 µmol/kg [3]: 92%
inhibition in vivo at 0.015 µmol/kg [8]: 21%
IC50 [1]: 5 nM
inhibition in vivo at 0.05 µmol/kg [5]: 48%

C[C@H](CS)C(=O)N1C[C@@H](Sc2ccc3ccccc3c2)C[C@H]1C(=O)O
IC50 [1]: 96 nM

C[C@H](CS)C(=O)N1C[C@@H](Oc2ccccc2)C[C@H]1C(=O)O
IC50 [1]: 97 nM

C[C@H](CS)C(=O)N1CC2(C[C@H]1C(=O)O)OCCO2
IC50 [1]: 2.9 nM

O=C(O)[C@@H]1CC2(CN1C(=O)CP(=O)(O)CCCCc1ccccc1)SCCS2
T50 [2]: 4 nM and 2 nM
inhibition in vivo at 5 µmol/kg [6]: 28%
inhibition in vivo at 15 µmol/kg [7]: 74%
inhibition in vivo at 0.15 µmol/kg [3]: 80%
inhibition in vivo at 50 µmol/kg [11]: 94%
inhibition in vivo at 0.015 µmol/kg [8]: 20%
inhibition in vivo at 0.5 µmol/kg [4]: 90%
inhibition in vivo at 0.05 µmol/kg [5]: 47%

CS[C@H]1C[C@@H](C(=O)O)N(C(=O)CP(=O)(O)CCCCc2ccccc2)C1
T50 [2]: 32 nM
inhibition in vivo at 1.5 µmol/kg [12]: 89%
inhibition in vivo at 0.15 µmol/kg [3]: 29%
inhibition in vivo at 0.5 µmol/kg [4]: 69%

CCOC(=O)[C@H](CCc1ccccc1)N[C@@H](C)C(=O)N1C[C@@H](Sc2ccccc2)C[C@H]1C(=O)O
inhibition in vivo at 5 µmol/kg [6]: 86%
inhibition in vivo at 1.5 µmol/kg [9]: 81%
inhibition in vivo at 0.5 µmol/kg [10]: 29%

C[C@H](CS)C(=O)N1CC2(C[C@H]1C(=O)O)SCCS2
IC50 [1]: 6.5 nM

C[C@H](CS)C(=O)N1CC(=O)C[C@H]1C(=O)O
IC50 [1]: 16 nM

C[C@H](N[C@@H](CCc1ccccc1)C(=O)O)C(=O)N1C[C@H](Sc2ccccc2)C[C@H]1C(=O)O
inhibition in vivo at 0.015 µmol/kg [8]: 57%
IC50 [1]: 2 nM
inhibition in vivo at 0.05 µmol/kg [5]: 94%

C[C@H](CS)C(=O)N1C[C@@H](c2ccccc2)C[C@H]1C(=O)O
IC50 [1]: 30 nM

C[C@H](CS)C(=O)N1C[C@@H](Sc2ccc(F)cc2)C[C@H]1C(=O)O
IC50 [1]: 17 nM

C[C@H](CS)C(=O)N1C[C@@H](Oc2ccc3ccccc3c2)C[C@H]1C(=O)O
IC50 [1]: 13 nM

C[C@H](CS)C(=O)N1C[C@@H](S(=O)(=O)c2ccccc2)C[C@H]1C(=O)O
IC50 [1]: 28 nM

C[C@H](CS)C(=O)N1C[C@@H](C2CCCCC2)C[C@H]1C(=O)O
IC50 [1]: 2 nM

O=C(O)[C@@H]1C[C@H](Cc2ccccc2)CN1C(=O)CP(=O)(O)CCCCc1ccccc1
T50 [2]: 10 nM

C[C@H](N[C@@H](CCc1ccccc1)C(=O)O)C(=O)N1C[C@@H](c2ccccc2)C[C@H]1C(=O)O
IC50 [1]: 5 nM

C[C@H](CS)C(=O)N1C[C@@H](Sc2ccccc2)C[C@H]1C(=O)O [ZOFENOPRILAT]
IC50 [1]: 8 nM

C[C@H](CS)C(=O)N1C[C@@H]([S+]([O-])c2ccccc2)C[C@H]1C(=O)O (stereo partly specified)
IC50 [1]: 46 nM

C[C@H]1C[C@@H](C(=O)O)N(C(=O)[C@H](C)CS)C1
IC50 [1]: 2 nM
